Assay results from publication PMC2156157 (The Journal of Cell Biology, 1999).
One block for each substance: values may come before it. Ends that are not written are not given here. * marks the point of attachment. Biotin = O=C1N[C@H]2[C@H](CS[C@H]2CCCCC(=O)*)N1

Columns and labels:
c-Yes = assay type: cell-based, human; conditions: 16HBE14o− on transwell filters, mouse anti–c-Yes (1:100), XZ confocal
Procedure, shortened: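 16HBE14o− clones stably expressing GFP-YAP65 chimeras were selected with G418 and screened by fluorescence and anti-GFP blot. Cells were grown to confluence on transwell filters and fixed in 4% paraformaldehyde. After blocking (milk/BSA/0.1% Triton X-100, 3 h), they were stained with mouse anti-c-Yes (1:100) and fluorescent secondary antiserum, then scanned in XZ by confocal microscopy. At least two independent clones per line were analysed.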

GST-PDZ1 = GST-PDZ1 pull-down from 16HBE14o− lysate, Western blot; assay type: binding, human; conditions: 10 μg GST-PDZ1, ∼200 μg 16HBE14o− lysate
Procedure, shortened: (§1)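 GST fusion protein (10 μg) immobilized on glutathione agarose and incubated 3 h at 4°C with ~200 μg 16HBE14o− lysate. Lysate made in RIPA with 250 μM orthovanadate and protease inhibitors, cleared at 40,000 g, and diluted in binding buffer + 0.1% Triton X-100. Beads washed in TEE/1 M NaCl/1% Triton, then in binding buffer/1% Triton. Eluates run on SDS-PAGE and Western blotted; each assay run at least three times.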

GST-PDZ2 = GST-PDZ2 pull-down from 16HBE14o− lysate, Western blot; assay type: binding, human; conditions: 10 μg GST-PDZ2, ∼200 μg 16HBE14o− lysate
Procedure, shortened: as §1

GST [1] = assay: GST control pull-down from 16HBE14o− lysate, Western blot; assay type: binding; conditions: 10 μg GST
Procedure, shortened: (§2)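 Human bronchial epithelial 16HBE14o− cells lysed in RIPA with 250 µM orthovanadate and protease inhibitors, then cleared at 40,000 g. GST or GST fusion protein (10 µg) on glutathione agarose was incubated with lysate (100 µg or ~200 µg) in binding buffer + 0.1% Triton X-100 for 3 h at 4°C. Washes: TEE/1 M NaCl/1% Triton, then binding buffer. Bound protein detected by 10% SDS-PAGE and immunoblot; ≥3 repeats.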

GST-EBP50 [2] = assay: GST-EBP50 pull-down from 16HBE14o− lysate, Western blot; assay type: binding, human; conditions: 10 μg GST-EBP50, 16HBE14o− lysate
Procedure, shortened: as §2

GST [3] = assay: GST control resin binding of radiolabeled protein; conditions: 10 μg; radiolabeled full-length YAP65; 1 M NaCl washes
Procedure, shortened: (§3)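 GST or GST-EBP50, PDZ1 or PDZ2 fusion (10 µg) was immobilised on glutathione agarose. Binding ran in binding buffer + 0.1% Triton X-100 for 3 h at 4°C. Resin washed three times in TEE/1 M NaCl/1% Triton, then three times in binding buffer/1% Triton. Eluate acetone-precipitated; SDS-PAGE and phosphorimaging; ≥3 repeats.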

GST-PDZ2 (PDZ2 of EBP50) = assay: GST-PDZ2 affinity resin binding of radiolabeled protein; parameters: species or system human
Procedure, shortened: as §3

GST-PDZ1 (PDZ1 of EBP50) = assay: GST-PDZ1 affinity resin binding of radiolabeled protein; parameters: species or system human; conditions: 10 μg; radiolabeled full-length YAP65; 1 M NaCl washes
Procedure, shortened: as §3

[4] = test system: SH3 domain of c-Src and c-Yes; conditions: biochemical assays; ref Sudol 1994; cited from earlier work
[5] = test system: apical membrane of airway epithelial cells; assay type: cell-based, human; conditions: 16HBE14o− cells on transwell filters 7–10 d after confluence, confocal
Procedure, shortened: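 Samples were 16HBE14o− filters (7–10 d post-confluence) or primary nasal cultures (air-liquid interface, 40–50 d). Fixation was 4% paraformaldehyde, 5–20 min, room temperature. Blocking used milk/BSA/Triton (16HBE14o−) or 10–20% goat serum (primary). Primary antisera ran 4–12 h: ezrin 1:300, ZO-1 1:200, EBP50 1:500 or 1:200, YAP65 1:300 or 1:200. Primary cultures also got 70 nM FITC-phalloidin. Texas red/FITC secondaries, XZ confocal imaging.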

GST-EBP50 [6] = assay: GST-EBP50 affinity resin binding of radiolabeled proteins; parameters: species or system human; conditions: in vitro, conclusion from competition and resin binding
Procedure, shortened: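 GST-EBP50 (10 µg) on glutathione agarose was preincubated for 2 h with or without biotinylated C-terminal peptides. Peptides were given at 400 nM, or at increasing concentrations of YAP65 wild-type peptide. Incubation lasted 3 h at 4°C, followed by high-salt (1 M NaCl) and detergent washes. Bound and unbound fractions read by SDS-PAGE and phosphorimaging.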

GST-EBP50 [7] = assay: blot overlay, GST-EBP50; assay type: binding, human; conditions: blot overlay assays (not shown)

Substance: GFP-YAP65/−4: GFP fused with YAP65 lacking the last four amino acids
c-Yes distribution in cells stably overexpressing the chimera (c-Yes): a significant amount of c-Yes was redistributed to the lateral cell borders

Substance: c-Yes: nonreceptor tyrosine kinase of the Src family
association with GST-PDZ1 from lysate (GST-PDZ1): no c-Yes was found to associate with GST or with GST-PDZ1 | association with GST-PDZ2 from lysate (GST-PDZ2): easily visualized in the bound fraction of GST-EBP50 and GST-PDZ2 affinity resins | association with GST from lysate (GST [1]): no c-Yes was found to associate with GST or with GST-PDZ1 | association with GST-EBP50 from lysate (GST-EBP50 [2]): easily visualized in the bound fraction of GST-EBP50 and GST-PDZ2 affinity resins

association with GST (GST [3]): not with GST or GST-PDZ1 | association with GST-PDZ1 (GST-PDZ1 (PDZ1 of EBP50)): not with GST or GST-PDZ1 | affinity for EBP50 (GST-EBP50 [6]): appear to bind EBP50 with high affinity
Substance: YAP65: Yes-associated protein 65; full-length human, in vitro translated, or endogenous
association with GST-PDZ2 (GST-PDZ2 (PDZ2 of EBP50); 10 μg, radiolabeled full-length YAP65, 1 M NaCl washes): associated with GST-EBP50 and GST-PDZ2 of EBP50 | binding to SH3 domain of c-Src and c-Yes [4]: bind the SH3 domain of c-Src and c-Yes, although the affinity for c-Yes was greater | localization of endogenous protein [5]: preferentially accumulated at the apical membrane | association with GST from lysate (GST [1]): not to GST beads | association with GST-EBP50 from lysate (GST-EBP50 [2]): bound to the GST-EBP50 beads

preferential binding to PDZ2 versus PDZ1 (GST-PDZ2 (PDZ2 of EBP50); GST fusion proteins of PDZ1 and PDZ2, pull-down (Fig. 5 C), discussion statement): preferential binding of YAP65 to PDZ2 | binding to GST-EBP50 in blot overlay (GST-EBP50 [7]): bound GST-EBP50
Substance: YAPwt: the COOH-terminal 10 amino acids of YAP65 (Biotin-SGSGLDKESFLTWL)
